The subject of test [1] is Streptococcus pneumoniae. Nature of the test: Ratio of MIC for penicillin-resistant Streptococcus pneumoniae 5204 to MIC for penicillin-sensitive Streptococcus pneumoniae R6. The class given is functional. The procedure, abridged:
(§1)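 Strains grown in Todd-Hewitt medium at 37 °C to OD600 0.3, then plated on Columbia blood agar with 5% horse blood containing LTV or PLTV at 0 to 100 µg ml-1. MIC taken as the concentration at visually determined growth arrest on plates. Ratio lines compare resistant-strain MIC with the R6 MIC obtained the same way.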

The test system of test [2] is Streptococcus pneumoniae. Nature of the test: Antibacterial activity against penicillin-resistant Streptococcus pneumoniae 38040505 […]. The format is functional. The method in brief: as §1
The subject of test [3] is Streptococcus pneumoniae. The test can be described thus: Antibacterial activity against penicillin-resistant Streptococcus pneumoniae 4790 […]. The format is functional. The method in brief:
as §1

The test system of test [4] is Streptococcus pneumoniae. Nature of the test: Antibacterial activity against penicillin-sensitive Streptococcus pneumoniae R6 […]. The class given is functional. The procedure, abridged: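 Strain grown in Todd-Hewitt medium at 37 °C to OD600 0.3, then plated on Columbia blood agar with 5% horse blood containing compound at 0 to 100 µg ml-1. MIC taken as the concentration giving visible growth arrest on plates.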

The target in test [5] is T1, Penicillin-binding protein 2x (Streptococcus pneumoniae serotype 4 (strain ATCC BAA-334 / TIGR4), UniProt P14677). The test can be described thus: Inhibition of penicillin-resistant Streptococcus pneumoniae 5204 PBP2x after 60 mins by SDS-PAGE. The procedure, abridged: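 PBP2x-5204 (0.8 µM) preincubated with PLTV for 60 min in 10 mM sodium phosphate pH 7.0, 30 °C, with 1% dimethylformamide. Residual active enzyme counterlabeled with 10 µM fluorescein-ampicillin for 40 min, then analyzed by SDS-PAGE and fluorescence. IC50 fitted from background-subtracted residual activity against inhibitor concentration.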

Test [6] has as its system Streptococcus pneumoniae. Nature of the test: Ratio of MIC for penicillin-resistant Streptococcus pneumoniae 38030509 to MIC for penicillin-sensitive Streptococcus pneumoniae R6. The class given is functional. The procedure, abridged:
as §1

Test [7] relates to Streptococcus pneumoniae. Nature of the test: Antibacterial activity against penicillin-resistant Streptococcus pneumoniae 38030509 […]. The class given is functional. The procedure, abridged: as §1
Test [8] deals with Streptococcus pneumoniae. The test can be described thus: Ratio of MIC for penicillin-resistant Streptococcus pneumoniae 4790 to MIC for penicillin-sensitive Streptococcus pneumoniae R6. The class given is functional. The method in brief:
as §1

Test [9] relates to Streptococcus pneumoniae. The test can be described thus: Ratio of MIC for penicillin-resistant Streptococcus pneumoniae 38040505 to MIC for penicillin-sensitive Streptococcus pneumoniae R6. The format is functional. The method in brief:
as §1

Test [10] deals with Streptococcus pneumoniae. The test can be described thus: Antibacterial activity against penicillin-resistant Streptococcus pneumoniae 5204 […]. The class given is functional. The method in brief:
as §1

Test [11] deals with T1, Penicillin-binding protein 2x. Nature of the test: Inhibition of penicillin-resistant Streptococcus pneumoniae 5204 PBP2x after 120 mins by SDS-PAGE. The method in brief: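 PBP2x-5204 (0.8 µM) preincubated with LTV for 120 min, then remaining active PBP counterlabeled with 10 µM fluorescein-ampicillin for 40 min. Bands resolved by SDS-PAGE with fluorescence imaging; background subtracted. IC50 fitted from residual activity versus inhibitor concentration. Kinetic work at 30 °C in 10 mM sodium phosphate pH 7.0.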

Values after ≈ are worked out from the molar mass of the structure shown.

T1 sequence (P14677 whole entry, looked up): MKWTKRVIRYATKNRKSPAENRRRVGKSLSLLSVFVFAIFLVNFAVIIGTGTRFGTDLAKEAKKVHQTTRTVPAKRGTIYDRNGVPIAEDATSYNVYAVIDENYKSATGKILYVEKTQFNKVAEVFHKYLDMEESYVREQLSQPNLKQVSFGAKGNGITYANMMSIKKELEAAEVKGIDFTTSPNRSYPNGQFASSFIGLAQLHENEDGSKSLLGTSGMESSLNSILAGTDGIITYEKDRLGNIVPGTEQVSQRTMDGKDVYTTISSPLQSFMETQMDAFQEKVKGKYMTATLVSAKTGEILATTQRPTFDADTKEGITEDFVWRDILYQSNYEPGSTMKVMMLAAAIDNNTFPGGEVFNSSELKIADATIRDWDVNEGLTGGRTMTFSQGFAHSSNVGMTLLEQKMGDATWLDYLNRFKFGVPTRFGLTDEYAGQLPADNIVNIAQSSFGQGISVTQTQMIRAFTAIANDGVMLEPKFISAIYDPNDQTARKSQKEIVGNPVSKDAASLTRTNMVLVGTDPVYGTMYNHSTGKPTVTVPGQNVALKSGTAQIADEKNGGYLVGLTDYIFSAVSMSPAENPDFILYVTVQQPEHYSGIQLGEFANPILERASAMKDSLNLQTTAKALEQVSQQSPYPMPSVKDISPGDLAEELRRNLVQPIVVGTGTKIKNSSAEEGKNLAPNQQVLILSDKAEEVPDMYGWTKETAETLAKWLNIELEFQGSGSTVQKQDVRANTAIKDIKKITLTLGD

As usually defined, the MIC is the least concentration at which growth counts as inhibited. The IC50 is the point on the concentration scale where inhibition reaches its midpoint. With `O=C(COc1ccccc1)N[C@H]1CON([C@@]2(C(=O)O)CCC(=O)O2)C1=O` [PHENOXYACETYL LACTIVICIN], the Ratio in the test on Streptococcus pneumoniae [1], with Streptococcus pneumoniae [6], in the test with Streptococcus pneumoniae [8] and in the test on Streptococcus pneumoniae [9] was 5.3 in each case. Besides, the MIC in the test on Streptococcus pneumoniae [2] is 80 µg/mL (≈ 220 µM); in the test on Streptococcus pneumoniae [3], above 100 µg/mL; against Streptococcus pneumoniae [4], 15 µg/mL (≈ 41.2 µM); against Streptococcus pneumoniae [7] it was above 100 µg/mL; with Streptococcus pneumoniae [10], 90 µg/mL (≈ 247 µM). The molecule further registered an IC50 in test [5] of 7.9 µM.

For the molecule `CC(=O)NC1CON(C2(C(=O)O)CCC(=O)O2)C1=O` (centres undefined) [LACTIVICIN], the Ratio with Streptococcus pneumoniae [1], with Streptococcus pneumoniae [6], in the test with Streptococcus pneumoniae [8] and in the test on Streptococcus pneumoniae [9] was 5 in each case. Further, the MIC against Streptococcus pneumoniae [2] was 10 µg/mL (≈ 36.7 µM); against Streptococcus pneumoniae [3] it was 20 µg/mL (≈ 73.5 µM); with Streptococcus pneumoniae [4] it was 2 µg/mL (≈ 7.35 µM); against Streptococcus pneumoniae [7], 20 µg/mL (≈ 73.5 µM); against Streptococcus pneumoniae [10], above 20 µg/mL. The molecule also came in with an IC50 in [11] of 150 µM.

With `CC1(C)S[C@@H]2[C@H](NC(=O)Cc3ccccc3)C(=O)N2[C@H]1C(=O)O` [PENICILLIN G], the Ratio in the test on Streptococcus pneumoniae [1], with Streptococcus pneumoniae [6], with Streptococcus pneumoniae [8] and in the test on Streptococcus pneumoniae [9] was 150 throughout. Besides, the MIC in the test with Streptococcus pneumoniae [2] worked out at 1.5 µg/mL (≈ 4.49 µM); against Streptococcus pneumoniae [3], 1.5 µg/mL (≈ 4.49 µM); against Streptococcus pneumoniae [4], 0.01 µg/mL (≈ 0.0299 µM); against Streptococcus pneumoniae [7], 2 µg/mL (≈ 5.98 µM); in the test on Streptococcus pneumoniae [10], 6 µg/mL (≈ 17.9 µM).

These data come from ChEMBL document CHEMBL1221205, “Structural and mechanistic basis of penicillin-binding protein inhibition by lactivicins” (Nat Chem Biol, 2007).
